# Measurements reported in ChEMBL document CHEMBL1157359, “Binding of ceftobiprole and comparators to the penicillin-binding proteins of Escherichia coli, Pseudomonas aeruginosa, Staphylococcus aureus, and Streptococcus pneumoniae” (Antimicrob Agents Chemother, 2007).
# pIC50: −log10 of the molar value.
# Columns and labels:
# [1] = Inhibition of bocillin FL binding to penicillin-susceptible Streptococcus pneumoniae OC 8865 penicillin-binding protein 2a
# Method in brief: (§1)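 S. pneumoniae OC 8865 PBPs assayed in whole cells; drug competition followed by Bocillin FL labeling and imaging of labeled PBPs. IC50 is 50% inhibition of Bocillin FL binding compared with a no-drug control.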
# [2] = Inhibition of bocillin FL binding to penicillin-susceptible Streptococcus pneumoniae OC 8865 penicillin-binding protein 2b; method in brief: as §1
# [3] = Inhibition of bocillin FL binding to penicillin-resistant Streptococcus pneumoniae OC 8819 penicillin-binding protein 2x
# Method in brief: (§2)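 Whole S. pneumoniae cells were used rather than isolated membranes. Cells were competed with drug and then labeled with Bocillin FL, and PBP bands were visualized by fluorescence imaging. IC50 is the drug concentration that inhibits Bocillin FL binding to each PBP by 50% relative to a no-drug control.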
# [4] = Inhibition of bocillin FL binding to penicillin-resistant Streptococcus pneumoniae OC 8819 penicillin-binding protein 3; method in brief: as §2
# [5] = target: T1, Penicillin-binding protein 1B (Pseudomonas aeruginosa, UniProt Q9X6W0); experiment: Inhibition of bocillin FL binding to Pseudomonas aeruginosa PAO1 penicillin-binding protein 1b
# T1 sequence (Q9X6W0 whole entry): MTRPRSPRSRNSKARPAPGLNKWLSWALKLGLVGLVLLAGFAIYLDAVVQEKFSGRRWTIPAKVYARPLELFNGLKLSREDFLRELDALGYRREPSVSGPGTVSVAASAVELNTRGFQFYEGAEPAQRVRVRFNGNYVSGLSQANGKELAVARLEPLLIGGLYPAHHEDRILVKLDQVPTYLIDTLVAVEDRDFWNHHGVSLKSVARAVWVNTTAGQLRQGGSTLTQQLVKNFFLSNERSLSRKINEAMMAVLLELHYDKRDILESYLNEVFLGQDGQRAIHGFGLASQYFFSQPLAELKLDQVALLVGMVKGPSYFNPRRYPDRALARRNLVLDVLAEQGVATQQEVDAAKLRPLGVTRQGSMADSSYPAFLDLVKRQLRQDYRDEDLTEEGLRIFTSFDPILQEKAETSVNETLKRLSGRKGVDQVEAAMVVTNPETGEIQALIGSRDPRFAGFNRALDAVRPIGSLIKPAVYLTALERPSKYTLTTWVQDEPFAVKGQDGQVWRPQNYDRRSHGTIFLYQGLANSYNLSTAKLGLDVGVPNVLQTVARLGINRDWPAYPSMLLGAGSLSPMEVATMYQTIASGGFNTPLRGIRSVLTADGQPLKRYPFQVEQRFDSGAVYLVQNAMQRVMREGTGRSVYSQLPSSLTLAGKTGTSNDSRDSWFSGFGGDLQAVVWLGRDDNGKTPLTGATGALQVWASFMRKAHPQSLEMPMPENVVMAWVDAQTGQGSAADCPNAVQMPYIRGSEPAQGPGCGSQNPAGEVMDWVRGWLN
# Method in brief: (§3)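 Isolated P. aeruginosa PAO1 PBPs; drug added at 10 concentrations, 0.06 μg/ml to 32 μg/ml, before Bocillin FL labeling. Labeled PBPs imaged. IC50 is the drug level cutting Bocillin FL binding by 50% versus a no-drug sample.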
# [6] = Inhibition of bocillin FL binding to Pseudomonas aeruginosa PAO1 penicillin-binding protein 1a
# Method in brief: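 P. aeruginosa PAO1 PBPs were isolated and competed with 10 drug concentrations from 0.06 μg/ml to 32 μg/ml before Bocillin FL labeling. Bands were detected by fluorescence imaging. IC50 was taken as 50% inhibition of Bocillin FL binding versus the no-drug sample.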
# [7] = target: T2, Penicillin-binding protein 2 (Pseudomonas aeruginosa, UniProt Q9X6V3); experiment: Inhibition of bocillin FL binding to Pseudomonas aeruginosa PAO1 penicillin-binding protein 2; method in brief: as §3
# T2 sequence (Q9X6V3 whole entry): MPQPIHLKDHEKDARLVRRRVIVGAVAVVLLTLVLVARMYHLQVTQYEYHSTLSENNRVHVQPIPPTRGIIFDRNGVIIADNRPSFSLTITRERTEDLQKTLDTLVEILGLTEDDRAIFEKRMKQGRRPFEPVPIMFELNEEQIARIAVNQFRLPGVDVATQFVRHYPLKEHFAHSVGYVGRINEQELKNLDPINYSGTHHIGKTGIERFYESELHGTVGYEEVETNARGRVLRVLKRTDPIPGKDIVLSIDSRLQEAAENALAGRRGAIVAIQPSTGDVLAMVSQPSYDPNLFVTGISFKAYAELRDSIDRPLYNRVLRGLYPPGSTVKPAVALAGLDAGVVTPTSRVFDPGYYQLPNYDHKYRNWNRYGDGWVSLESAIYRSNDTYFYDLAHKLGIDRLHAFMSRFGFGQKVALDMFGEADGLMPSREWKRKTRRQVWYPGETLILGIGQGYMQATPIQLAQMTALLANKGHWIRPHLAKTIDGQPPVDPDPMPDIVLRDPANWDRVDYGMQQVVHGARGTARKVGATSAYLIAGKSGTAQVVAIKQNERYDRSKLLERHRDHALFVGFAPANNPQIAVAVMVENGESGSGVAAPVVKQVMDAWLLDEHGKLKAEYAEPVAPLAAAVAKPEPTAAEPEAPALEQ
# [8] = target: Penicillin-binding protein 3 (Pseudomonas aeruginosa, UniProt Q51504); experiment: Inhibition of bocillin FL binding to Pseudomonas aeruginosa PAO1 penicillin-binding protein 3; method in brief: as §3
# [9] = Inhibition of bocillin FL binding to Pseudomonas aeruginosa PAO1 penicillin-binding protein 5/6; method in brief: as §3
# [10] = target: T3, Penicillin-binding protein 4 (Staphylococcus aureus, UniProt P72355); experiment: Inhibition of bocillin FL binding to methicillin-susceptible Staphylococcus aureus ATCC 29213 penicillin-binding protein 4
# T3 sequence (P72355 whole entry): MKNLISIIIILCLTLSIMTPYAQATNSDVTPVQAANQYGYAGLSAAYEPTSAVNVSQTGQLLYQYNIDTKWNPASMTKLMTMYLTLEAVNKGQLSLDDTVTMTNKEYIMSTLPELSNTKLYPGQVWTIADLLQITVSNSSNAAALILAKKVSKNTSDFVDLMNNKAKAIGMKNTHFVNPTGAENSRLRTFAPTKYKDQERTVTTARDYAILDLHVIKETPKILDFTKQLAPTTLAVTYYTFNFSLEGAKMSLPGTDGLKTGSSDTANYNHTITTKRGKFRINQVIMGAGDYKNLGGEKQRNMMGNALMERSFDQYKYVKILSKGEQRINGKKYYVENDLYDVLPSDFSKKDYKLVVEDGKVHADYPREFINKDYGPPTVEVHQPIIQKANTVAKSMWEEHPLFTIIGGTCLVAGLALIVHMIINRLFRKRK
# Method in brief: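 Isolated S. aureus ATCC 29213 PBPs exposed to drug over 0.001 μg/ml to 50 μg/ml, followed by Bocillin FL labeling and fluorescence imaging. IC50 is 50% inhibition of Bocillin FL binding relative to no-drug control.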
# [11] = Inhibition of bocillin FL binding to penicillin-susceptible Streptococcus pneumoniae OC 8865 penicillin-binding protein 1b; method in brief: as §1
# [12] = Inhibition of bocillin FL binding to penicillin-resistant Streptococcus pneumoniae OC 8819 penicillin-binding protein 1b; method in brief: as §2
# Sequence of Penicillin-binding protein 3 (Q51504 whole entry): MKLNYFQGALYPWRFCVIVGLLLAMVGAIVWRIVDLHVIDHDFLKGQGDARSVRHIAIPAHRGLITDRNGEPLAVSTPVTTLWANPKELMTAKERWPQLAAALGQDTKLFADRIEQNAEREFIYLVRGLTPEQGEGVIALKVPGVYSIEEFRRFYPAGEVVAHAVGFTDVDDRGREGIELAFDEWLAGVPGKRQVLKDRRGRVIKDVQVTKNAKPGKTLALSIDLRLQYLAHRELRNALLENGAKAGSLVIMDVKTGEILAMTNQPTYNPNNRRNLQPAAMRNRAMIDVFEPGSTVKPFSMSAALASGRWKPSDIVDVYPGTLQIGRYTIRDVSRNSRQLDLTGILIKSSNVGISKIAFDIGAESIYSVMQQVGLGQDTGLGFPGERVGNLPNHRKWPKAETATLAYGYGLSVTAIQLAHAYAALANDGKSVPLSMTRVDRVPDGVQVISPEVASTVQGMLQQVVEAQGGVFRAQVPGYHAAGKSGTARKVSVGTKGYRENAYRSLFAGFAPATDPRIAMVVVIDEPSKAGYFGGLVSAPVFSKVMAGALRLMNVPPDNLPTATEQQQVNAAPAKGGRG
SMILES,IC50 [1],IC50 [2],IC50 [3],IC50 [4],pIC50 [5],IC50 [6],pIC50 [7],pIC50 [8],IC50 [9],pIC50 [10],IC50 [11],IC50 [12]
Nc1nc(/C(=N/O)C(=O)N[C@@H]2C(=O)N3C(C(=O)O)=C(/C=C4\CCN([C@@H]5CCNC5)C4=O)CS[C@H]23)ns1 [CEFTOBIPROLE],0.03 µg/mL,0.06 µg/mL,1 µg/mL,0.01 µg/mL,6.03,0.1 µg/mL,5.25,6.73,> 32 µg/mL,5.73,0.05 µg/mL,
CC(C)(O/N=C(\C(=O)N[C@@H]1C(=O)N2C(C(=O)[O-])=C(C[n+]3ccccc3)CS[C@H]12)c1csc(N)n1)C(=O)O [CEFTAZIDIME],,,,,5.04,0.2 µg/mL,< 4.23,6.74,> 32 µg/mL,,,
CO/N=C(\C(=O)N[C@@H]1C(=O)N2C(C(=O)O)=C(CSc3nc(=O)c(O)nn3C)CS[C@H]12)c1csc(N)n1 (stereo in doubt) [CEFTRIAXONE],0.1 µg/mL,> 1 µg/mL,8 µg/mL,0.01 µg/mL,,,,,,4.74,0.03 µg/mL,0.02 µg/mL
